Measured values taken from ChEMBL document CHEMBL3994606, “Ring-opened tetrahydro-γ-carbolines display cytotoxicity and selectivity with histone deacetylase isoforms” (Eur J Med Chem, 2017).
Activity calls are given as the source filed them. The rule behind the calls is not given here.

Key:
HCT-116 [1] = assay: Antiproliferative activity against human HCT116 cells after 48 hrs by SRB assay; type: functional; settings: HCT-116, 48 h
Procedure, shortened: (§1)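 Cells seeded at 3-5 x 10³ cells/well. A T0 plate was fixed with 10% TCA at drug addition, and the rest were incubated 48 h with compound or DMSO, then TCA-fixed and stained with 0.4% SRB in 1% AcOH. Dye was extracted with 10 mM trizma base and read at 515 nm.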

PC-3 = assay: Antiproliferative activity against human PC3 cells after 48 hrs by SRB assay; type: functional; settings: PC-3, 48 h; procedure, shortened: as §1
A549 = assay: Antiproliferative activity against human A549 cells after 48 hrs by SRB assay; type: functional; settings: A549, 48 h; procedure, shortened: as §1
Histone deacetylase 1 = Histone deacetylase 1 (Homo sapiens, UniProt Q13547); assay: Inhibition of full length human recombinant C-terminal FLAG-His-tagged HDAC1 expressed in Sf21 cells using RHKK(Ac) as substrate after 60 mins by fluorimetric method
Histone deacetylase 2 = Histone deacetylase 2 (Homo sapiens, UniProt Q92769); assay: Inhibition of full length human recombinant C-terminal GST-tagged HDAC2 expressed in insect cells using RHKK(Ac) as substrate after 60 mins by fluorimetric method
[2] = target: T1, Protein deacetylase HDAC6 (Homo sapiens, UniProt Q9UBN7); assay: Inhibition of full length human recombinant N-terminal GST-tagged HDAC6 expressed in Sf9 cells using RHKK(Ac) as substrate after 90 mins by fluorimetric method
T1 sequence (Q9UBN7 whole entry): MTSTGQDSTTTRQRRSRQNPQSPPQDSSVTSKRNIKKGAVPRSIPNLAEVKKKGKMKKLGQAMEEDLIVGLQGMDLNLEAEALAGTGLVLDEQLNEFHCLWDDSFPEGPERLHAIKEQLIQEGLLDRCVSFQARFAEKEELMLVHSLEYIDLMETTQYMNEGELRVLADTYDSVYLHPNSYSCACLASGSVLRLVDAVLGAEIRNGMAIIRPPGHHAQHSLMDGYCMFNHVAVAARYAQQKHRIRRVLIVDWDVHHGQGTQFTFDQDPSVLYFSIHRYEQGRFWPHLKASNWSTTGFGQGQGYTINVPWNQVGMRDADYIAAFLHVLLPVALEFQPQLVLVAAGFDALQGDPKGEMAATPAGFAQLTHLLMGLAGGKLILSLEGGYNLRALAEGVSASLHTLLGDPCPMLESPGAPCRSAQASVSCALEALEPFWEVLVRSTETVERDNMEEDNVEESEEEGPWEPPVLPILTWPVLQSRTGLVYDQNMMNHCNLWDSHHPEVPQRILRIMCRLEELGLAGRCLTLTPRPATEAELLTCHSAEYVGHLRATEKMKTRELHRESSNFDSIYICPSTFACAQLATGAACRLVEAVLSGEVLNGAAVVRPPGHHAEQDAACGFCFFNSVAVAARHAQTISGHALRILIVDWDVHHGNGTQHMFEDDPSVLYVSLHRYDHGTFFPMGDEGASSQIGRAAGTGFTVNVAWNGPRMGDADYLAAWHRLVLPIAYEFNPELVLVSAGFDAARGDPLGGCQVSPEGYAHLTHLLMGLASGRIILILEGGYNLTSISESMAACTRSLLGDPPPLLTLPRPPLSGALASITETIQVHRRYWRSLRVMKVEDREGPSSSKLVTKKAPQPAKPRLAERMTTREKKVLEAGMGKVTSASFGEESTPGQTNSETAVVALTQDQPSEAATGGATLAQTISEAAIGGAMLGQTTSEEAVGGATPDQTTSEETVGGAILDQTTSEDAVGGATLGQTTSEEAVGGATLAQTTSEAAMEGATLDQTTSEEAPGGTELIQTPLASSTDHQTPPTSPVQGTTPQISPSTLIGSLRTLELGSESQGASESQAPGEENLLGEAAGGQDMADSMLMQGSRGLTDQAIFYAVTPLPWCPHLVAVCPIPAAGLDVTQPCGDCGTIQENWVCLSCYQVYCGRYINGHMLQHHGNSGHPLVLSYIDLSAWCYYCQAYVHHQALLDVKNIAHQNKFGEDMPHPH

Homo sapiens [3] = species: Homo sapiens; assay: Selectivity ratio of IC50 for full length human recombinant C-terminal FLAG-His-tagged HDAC1 to IC50 for full length human recombinant N-terminal GST-tagged HDAC6
Homo sapiens [4] = species: Homo sapiens; assay: Selectivity ratio of IC50 for full length human recombinant C-terminal GST-tagged HDAC2 to IC50 for full length human recombinant N-terminal GST-tagged HDAC6
HCT-116 [5] = assay: Cell cycle arrest in human HCT116 cells assessed as accumulation at sub-G1 phase at 5 uM after 48 hrs by propidium iodide staining-based flow cytometric method; type: functional
Procedure, shortened: (§2)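 HCT116 cells treated 48 h, then fixed overnight in 75% EtOH at -20 °C and washed in cold PBS. They were incubated 30 min at room temperature in 0.1 M phosphate-citric acid buffer (pH 7.8) and stained with propidium iodide buffer containing 0.1% Triton X-100 and RNase A. The sub-G1 fraction was measured by flow cytometry.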

HCT-116 [6] = assay: Induction of apoptosis in human HCT116 cells assessed as increase in cleaved PARP levels at 1.25 to 2.5 uM after 48 hrs Western blot method; type: functional, cell-based
HCT-116 [7] = assay: Induction of apoptosis in human HCT116 cells assessed as increase in cleaved caspase 3 levels at 1.25 to 2.5 uM after 48 hrs Western blot method; type: functional, cell-based
HCT-116 [8] = assay: Anticlonogenic activity against human HCT116 cells after 24 hrs by crystal violet staining-based assay; type: functional, cell-based
Procedure, shortened: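 Cells exposed to a range of concentrations or DMSO vehicle for 24 h, washed, trypsinized and replated at 500 cells/well; after 14 days colonies were fixed and stained with 0.5% crystal violet in 70% EtOH. Colonies of more than 50 cells were counted, and survival fraction was taken relative to DMSO control.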

[9] = target: T2, Protein deacetylase HDAC6 (Homo sapiens) (UniProt Q9UBN7); assay: Inhibition of HDAC6 in human HCT116 cells assessed as upregulation of acetylated tubulin levels at 2.5 uM after 6 hrs by Western blot method; type: cell-based
T2 sequence (whole entry): T1 sequence (Q9UBN7 whole entry)
Procedure, shortened: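 HCT116 cells treated 6 h with compound, then lysates probed by western blot for acetyl-tubulin, with ECL detection.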

Homo sapiens [10] = species: Homo sapiens; assay: Inhibition of class 1 HDAC in human HCT116 cells assessed as upregulation of acetylated histone H3 levels at 2.5 uM after 6 hrs by Western blot method; type: cell-based
HCT-116 [11] = assay: Cell cycle arrest in human HCT116 cells assessed as accumulation at sub-G1 phase after 48 hrs by propidium iodide staining-based flow cytometric method; type: functional; procedure, shortened: as §2

Sequence of Histone deacetylase 2 (Q92769 whole entry): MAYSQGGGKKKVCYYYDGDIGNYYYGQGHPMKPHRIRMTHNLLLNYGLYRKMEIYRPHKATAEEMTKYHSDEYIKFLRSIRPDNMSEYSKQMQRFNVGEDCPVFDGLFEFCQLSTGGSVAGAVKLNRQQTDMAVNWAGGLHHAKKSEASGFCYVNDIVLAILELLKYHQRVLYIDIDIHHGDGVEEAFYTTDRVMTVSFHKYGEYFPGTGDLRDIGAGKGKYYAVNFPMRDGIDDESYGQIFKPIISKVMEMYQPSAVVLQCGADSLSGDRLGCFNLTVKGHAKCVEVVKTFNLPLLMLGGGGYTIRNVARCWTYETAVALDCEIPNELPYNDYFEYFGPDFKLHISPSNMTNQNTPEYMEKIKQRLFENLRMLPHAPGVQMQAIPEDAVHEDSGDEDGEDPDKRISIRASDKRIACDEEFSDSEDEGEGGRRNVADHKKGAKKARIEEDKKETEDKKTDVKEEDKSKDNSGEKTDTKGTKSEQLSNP
Sequence of Histone deacetylase 1 (Q13547 whole entry): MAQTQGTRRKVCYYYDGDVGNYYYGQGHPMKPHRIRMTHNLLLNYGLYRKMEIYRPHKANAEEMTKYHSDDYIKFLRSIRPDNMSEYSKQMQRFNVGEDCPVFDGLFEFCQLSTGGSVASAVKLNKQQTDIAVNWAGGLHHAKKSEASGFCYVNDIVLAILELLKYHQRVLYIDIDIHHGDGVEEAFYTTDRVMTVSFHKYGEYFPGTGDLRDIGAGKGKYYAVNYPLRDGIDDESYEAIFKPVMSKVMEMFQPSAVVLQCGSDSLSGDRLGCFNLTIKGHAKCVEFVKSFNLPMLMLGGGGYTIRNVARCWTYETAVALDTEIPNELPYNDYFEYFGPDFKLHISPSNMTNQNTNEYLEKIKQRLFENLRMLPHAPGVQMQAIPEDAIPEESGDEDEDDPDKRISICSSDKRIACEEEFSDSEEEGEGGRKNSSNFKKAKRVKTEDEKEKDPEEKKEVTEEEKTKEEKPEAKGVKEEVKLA

GI50 (HCT-116 [1]) | GI50 (PC-3) | GI50 (A549) | IC50 (Histone deacetylase 1) | IC50 (Histone deacetylase 2) | IC50 [2] | Ratio IC50 (Homo sapiens [3]) | Ratio IC50 (Homo sapiens [4]) | Acetylated tubulin upregulation (qualitative) [9] | SMILES | Activity (HCT-116 [5]) | Activity (HCT-116 [6]) | Activity (HCT-116 [7]) | Activity (HCT-116 [8]) | Acetylated histone H3 upregulation (qualitative) (Homo sapiens [10]) | Activity (HCT-116 [11])
1390 nM | 2550 nM | 3000 nM | 2250 nM | 1120 nM | 43.1 nM | 52 | 25 |  | CN(C)Cc1cn(Cc2ccc(/C=C/C(=O)NO)cc2)c2ccccc12 |  |  |  |  |  | 
> 5000 nM | > 5000 nM | > 5000 nM |  |  |  |  |  |  | CN1CCc2c(c3ccccc3n2Cc2ccc(C(=O)NO)cc2)C1 [TUBASTATIN A] | Active | inactive | inactive |  |  | 
640 nM | 1840 nM | 2450 nM | 2700 nM | 3130 nM | 189 nM | 14 | 16 |  | CN1CCc2c(c3ccccc3n2S(=O)(=O)c2cccc(/C=C/C(=O)NO)c2)C1 |  |  |  |  |  | 
550 nM | 700 nM | 1560 nM | 4010 nM | 1270 nM | 63 nM | 63 | 20 | Active | Cc1c(CN(C)C)c2ccccc2n1S(=O)(=O)c1ccc(/C=C/C(=O)NO)cc1 |  | Active | Active | Dose-dependent effect | inactive | Dose-dependent effect
> 5000 nM | 3930 nM | > 5000 nM | 7130 nM | 12200 nM | 21.7 nM | 328 | 562 |  | CN(C)Cc1cn(Cc2ccc(C(=O)NO)cc2)c2ccccc12 |  |  |  |  |  | 
730 nM | 1690 nM | 2680 nM | 1600 nM | 1650 nM | 41.8 nM | 38 | 39 |  | CN1CCc2c(c3ccccc3n2Cc2ccc(/C=C/C(=O)NO)cc2)C1 |  |  |  |  |  | 
520 nM | 790 nM | 1620 nM | 1930 nM | 970 nM | 16.7 nM | 115 | 58 | Active | CN(C)Cc1cn(S(=O)(=O)c2ccc(/C=C/C(=O)NO)cc2)c2ccccc12 |  | Active | Active | Dose-dependent effect | inactive | Dose-dependent effect
1260 nM | 2080 nM | 3690 nM | 2130 nM | 2380 nM | 96.4 nM | 22 | 24 |  | Cc1c(CN(C)C)c2ccccc2n1Cc1ccc(/C=C/C(=O)NO)cc1 |  |  |  |  |  | 
500 nM | 1690 nM | 1920 nM | 1850 nM | 1340 nM | 84.9 nM | 21 | 15 | Active | Cc1c(CN(C)C)c2ccccc2n1S(=O)(=O)c1cccc(/C=C/C(=O)NO)c1 |  | Active | Active | Dose-dependent effect | inactive | Dose-dependent effect
2490 nM | > 5000 nM | > 5000 nM | 6910 nM | > 10000 nM | 201 nM | 34 | > 49 |  | CN(C)C(=O)c1cn(S(=O)(=O)c2cccc(/C=C/C(=O)NO)c2)c2ccccc12 |  |  |  |  |  | 
540 nM | 1030 nM | 1870 nM | 1510 nM | 1640 nM | 89.3 nM | 16 | 18 | Active | CN(C)Cc1cn(S(=O)(=O)c2cccc(/C=C/C(=O)NO)c2)c2ccccc12 |  | Active | Active | Dose-dependent effect | inactive | Dose-dependent effect
2140 nM | 3100 nM | > 5000 nM | 2010 nM | 1460 nM | 10.8 nM | 186 | 135 |  | CN(C)C(=O)c1cn(S(=O)(=O)c2ccc(/C=C/C(=O)NO)cc2)c2ccccc12 |  |  |  |  |  | 
> 5000 nM | > 5000 nM | > 5000 nM | 9730 nM | > 10000 nM | 6.17 nM | 1580 | > 1620 |  | Cc1c(CN(C)C)c2ccccc2n1Cc1ccc(C(=O)NO)cc1 |  |  |  |  |  | 

SMILES | GI50 (HCT-116 [1]) | GI50 (PC-3) | GI50 (A549) | IC50 (Histone deacetylase 1) | IC50 (Histone deacetylase 2) | IC50 [2] | Ratio IC50 (Homo sapiens [3]) | Ratio IC50 (Homo sapiens [4]) | Acetylated tubulin upregulation (qualitative) [9] | Activity (HCT-116 [5]) | Activity (HCT-116 [6]) | Activity (HCT-116 [7]) | Activity (HCT-116 [8]) | Acetylated histone H3 upregulation (qualitative) (Homo sapiens [10]) | Activity (HCT-116 [11])
CN(C)C(=O)c1cn(Cc2ccc(C(=O)NO)cc2)c2ccccc12 | > 5000 nM | > 5000 nM | > 5000 nM | 5720 nM | > 10000 nM | 8.01 nM | 714 | > 1250 |  |  |  |  |  |  | 
CN(C)C(=O)c1cn(Cc2ccc(/C=C/C(=O)NO)cc2)c2ccccc12 | 750 nM | 1890 nM | 3330 nM | 627 nM | 1040 nM | 8.5 nM | 73 | 122 | Active |  | Active | Active | Dose-dependent effect | inactive | Dose-dependent effect
